Test results published in ChEMBL document CHEMBL4138204, “Polyoxygenated Steroids from the Sponge Clathria gombawuiensis” (J Nat Prod, 2017).
The source made the active and inactive calls. No cut-off for these calls is given here.

Assays:
[1] = tested on: K562; assay: Cytotoxicity against human K562 cells after 72 hrs by MTT assay; format: functional, cell-based; settings: K562, 72 h
[2] = target: Sodium/potassium-transporting ATPase; assay: Inhibition of potassium-activated sodium/potassium ATPase in human placenta using 3-Omethylfluorescein phosphate as substrate measured for 90 secs by fluorescence assay
[3] = species on record: Mus musculus; assay: Activation of AMPKalpha in differentiated mouse 3T3L1 cells assessed as increase in 2-NBDG uptake at 20 uM by fluorescence microscopic analysis
In short: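 Differentiated 3T3-L1 adipocytes were treated with 20 μM compound or 100 nM insulin as a positive control, then exposed to 2-NBDG as the fluorescent glucose analogue. Uptake was imaged by fluorescence microscopy as green signal inside the cells.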

[4] = tested on: C2C12; assay: Activation of AMPKalpha phosphorylation at Thr172 in mouse C2C12 cells at 20 uM after 30 mins by Western blot analysis; format: cell-based
In short: (§1)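 Differentiated mouse C2C12 skeletal myoblasts were given compounds at 20 μM, or Aicar (0.2 mM, AMPK activator), for 30 min. pAMPK (Thr172) and pACC (Ser79) were quantified by Western blot. Mean ± SD of 2–4 independent experiments, compared with vehicle by ANOVA.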

[5] = tested on: Bacillus spizizenii; assay: Antibacterial activity against Bacillus subtilis ATCC 6633 measured after 24 hrs; format: functional; settings: ATCC 6633, 24 h
[6] = Inhibition of recombinant sortase A (unknown origin) using Dabcyl-QALPETGEE-Edans as substrate measured after 1 hr by fluorescence assay; set-up: species or system Bacteria
[7] = tested on: Trichophyton mentagrophytes; assay: Antifungal activity against Trichophyton mentagrophytes IFO 40996 measured after 48 to 72 hrs; format: functional
[8] = tested on: Kocuria rhizophila; assay: Antibacterial activity against Kocuria rhizophila NBRC 12708 measured after 24 hrs; format: functional; settings: NBRC 12708, 24 h
[9] = tested on: Trichophyton rubrum; assay: Antifungal activity against Trichophyton rubrum IFO 9185 measured after 48 to 72 hrs; format: functional
[10] = tested on: Aspergillus fumigatus; assay: Antifungal activity against Aspergillus fumigatus HIC 6094 measured after 48 to 72 hrs; format: functional
[11] = tested on: Salmonella typhimurium; assay: Antibacterial activity against Salmonella enterica ATCC 14028 measured after 24 hrs; format: functional, Salmonella enterica subsp. enterica serovar Typhimurium; settings: ATCC 14028, 24 h
[12] = species on record: Mus musculus; assay: Activation of AMPKalpha in differentiated mouse 3T3L1 cells assessed as increase in 2-NBDG uptake pretreated for 30 mins followed by 2-NBDG addition measured after 1 hr by fluorescence assay
In short: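 2-NBDG uptake in differentiated 3T3-L1 adipocytes. Cells got compounds at several concentrations, or 100 nM insulin as a positive control. After 1 h incubation, fluorescence was read at ex/em 450/535 nm. Mean ± SD (n = 3), compared with vehicle by ANOVA.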

[13] = tested on: Candida albicans; assay: Antifungal activity against Candida albicans ATCC 10231 measured after 48 to 72 hrs; format: functional
[14] = tested on: Staphylococcus aureus; assay: Antibacterial activity against Staphylococcus aureus ATCC 6538P measured after 24 hrs; format: functional
[15] = Inhibition of isocitrate lyase (unknown origin)
[16] = tested on: A549; assay: Cytotoxicity against human A549 cells after 72 hrs by MTT assay; format: functional, cell-based; settings: A549, 72 h
[17] = tested on: C2C12; assay: Activation of AMPKalpha in mouse C2C12 cells assessed as increase in phosphorylation of ACC at Ser79 at 20 uM after 30 mins by Western blot analysis; format: cell-based; in short: as §1
[18] = tested on: Escherichia coli; assay: Antibacterial activity against Escherichia coli ATCC 35270 measured after 24 hrs; format: functional; settings: ATCC 35270, 24 h
[19] = tested on: Proteus hauseri; assay: Antibacterial activity against Proteus hauseri NBRC 3851 measured after 24 hrs; format: functional; settings: NBRC 3851, 24 h
[20] = tested on: C2C12; assay: Activation of AMPKalpha phosphorylation at Thr172 in mouse C2C12 cells at 5 to 20 uM after 30 mins in presence of AMPK inhibitor dorsomorphin by Western blot analysis; format: cell-based
In short: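 C2C12 myoblasts were exposed to compound at 5, 10 and 20 μM for 30 min, with compound C pretreatment used to test AMPK dependence. pAMPK (Thr172) was measured by Western blot. Mean ± SD (n = 3), compared with control.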

SMILES | IC50 [1] [µM] | IC50 [2] [µM] | Activity [3] | Activity [4] | MIC [5] [µM] | IC50 [6] [µM] | MIC [7] [µM] | MIC [8] [µM] | MIC [9] [µM] | MIC [10] [µM] | MIC [11] [µM] | Activity [12] | MIC [13] [µM] | MIC [14] [µM] | IC50 [15] [µM] | IC50 [16] [µM] | Activity [17] | MIC [18] [µM] | MIC [19] [µM] | Activity [20]
CC(C)[C@@H](CC[C@@H](C)[C@H]1CC(=O)[C@@H]2[C@@H]3[C@@H](O)[C@H](O)[C@H]4C[C@@H](O)CC[C@]4(C)[C@H]3CC[C@]12C)[C@@H](C)O | > 10 | > 128 | Active | Active | > 128 | > 128 | > 128 | > 128 | > 128 | > 128 | > 128 | Dose-dependent effect | > 128 | > 128 | > 128 | > 10 | Active | > 128 | > 128 | –
CC(C)[C@H](C)[C@@H](O)[C@H](O)[C@@H](C)[C@H]1CC(=O)[C@@H]2[C@@H]3[C@@H](OS(=O)(=O)O)[C@H](O)[C@H]4[C@H](O)[C@@H](O)CC[C@]4(C)[C@H]3CC[C@]12C | > 10 | > 128 | – | Active | > 128 | > 128 | > 128 | > 128 | > 128 | > 128 | > 128 | – | > 128 | > 128 | > 128 | > 10 | Active | > 128 | > 128 | –
CC(C)[C@H](C)[C@@H](O)[C@H](O)[C@@H](C)[C@H]1CC(=O)[C@H]2[C@@H]3[C@@H](O)[C@H](O)[C@H]4[C@H](O)[C@@H](O)CC[C@]4(C)[C@H]3CC[C@]12C | > 10 | > 128 | Active | Active | > 128 | > 128 | > 128 | > 128 | > 128 | > 128 | > 128 | Dose-dependent effect | > 128 | > 128 | > 128 | > 10 | Active | > 128 | > 128 | inactive
CC(C)C[C@H](O)C[C@@H](C)[C@H]1CC(=O)[C@@H]2[C@@H]3[C@@H](O)[C@H](O)[C@H]4[C@H](O)[C@@H](O)CC[C@]4(C)[C@H]3CC[C@]12C | > 10 | > 128 | – | Active | > 128 | > 128 | > 128 | > 128 | > 128 | > 128 | > 128 | – | > 128 | > 128 | > 128 | > 10 | Active | > 128 | > 128 | –
CC(C)[C@H](C)[C@@H](O)[C@H](O)[C@@H](C)[C@H]1CC(=O)[C@@H]2[C@@H]3[C@@H](O)[C@H](O)[C@H]4[C@H](O)[C@@H](O)CC[C@]4(C)[C@H]3CC[C@]12C | > 10 | > 128 | Active | Active | > 128 | > 128 | > 128 | > 128 | > 128 | > 128 | > 128 | Dose-dependent effect | > 128 | > 128 | > 128 | > 10 | Active | > 128 | > 128 | –
CC(C)C[C@@H](O)[C@H](O)[C@@H](C)[C@H]1CC(=O)[C@@H]2[C@@H]3[C@@H](O)[C@H](O)[C@H]4[C@H](O)[C@@H](O)CC[C@]4(C)[C@H]3CC[C@]12C | > 10 | > 128 | Active | Active | > 128 | > 128 | > 128 | > 128 | > 128 | > 128 | > 128 | Dose-dependent effect | > 128 | > 128 | > 128 | > 10 | Active | > 128 | > 128 | –
CC(C)[C@H](C)[C@@H](O)C[C@@H](C)[C@H]1CC(=O)[C@H]2[C@@H]3[C@@H](O)[C@H](O)[C@H]4[C@H](O)[C@@H](O)CC[C@]4(C)[C@H]3CC[C@]12C | > 10 | > 128 | Active | Active | > 128 | > 128 | > 128 | > 128 | > 128 | > 128 | > 128 | Dose-dependent effect | > 128 | > 128 | > 128 | > 10 | Active | > 128 | > 128 | –
